Rows were chosen to be rich in hits. Some 2.6% of all compounds tested hit in one or more screens of this group.
SENP8 block-1: blocks human SENP8 cleavage of Nedd8 substrate. recombinant SENP8, Nedd8 substrate fluorescence. Q96LD8. hit rate 0.64% among 360,000. inhibition, % at 20 µM; in the data active = inhibition mostly above about 40%, no sharp cut-off; inactive = mostly below about 27%
SENP7 inh: SENP7 protease inhibition. recombinant SENP7, Z-RLRGG-aminoluciferin luminescence, 40 min. Q9BQF6. inhibition, % at 5 µM. hit rate 1.5% among 330,000;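 active = inhibition above about 50% at the single test dose, limit read from the data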;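 also: plate controls were DMSO with enzyme for no effect and no enzyme buffer wells for full effect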
SENP6 inh: blocks the human protease SENP6; Q9GZR1; Recombinant SENP6 catalytic domain, aminoluciferin luminescence; inhibition, % at 10 µM; hit rate 1.8% among 330,000; AID 2599;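 active = inhibition above about 50% at the single tested dose, limit read from the data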;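 also: plate controls were DMSO wells with enzyme for no effect and DMSO wells lacking enzyme for full effect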
Target sequence (Q9GZR1 628-1112 limits assumed): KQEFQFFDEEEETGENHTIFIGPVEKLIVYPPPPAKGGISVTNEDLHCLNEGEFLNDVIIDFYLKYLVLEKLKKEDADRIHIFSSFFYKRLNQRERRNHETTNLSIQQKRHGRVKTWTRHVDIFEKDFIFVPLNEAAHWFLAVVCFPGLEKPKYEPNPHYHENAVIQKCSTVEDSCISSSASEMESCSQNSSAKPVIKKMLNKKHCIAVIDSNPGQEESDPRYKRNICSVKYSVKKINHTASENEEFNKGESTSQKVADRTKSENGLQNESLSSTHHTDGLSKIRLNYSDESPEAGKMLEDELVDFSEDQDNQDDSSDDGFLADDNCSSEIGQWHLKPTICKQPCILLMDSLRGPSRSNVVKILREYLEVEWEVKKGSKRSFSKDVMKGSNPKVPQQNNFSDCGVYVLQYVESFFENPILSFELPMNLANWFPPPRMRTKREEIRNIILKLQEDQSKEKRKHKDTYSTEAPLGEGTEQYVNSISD
SENP8 block-2: SENP8 protease inhibition; Q96LD8; purified SENP8, Z-RLRGG-aminoluciferin cleavage, luminescence; hit rate 1.2% among 330,000; inhibition, % at 10 µM; AID 2540; in the data active = inhibition above about 50%
UCH37 DUB inh: human UCH37 deubiquitinating enzyme inhibition. inhibition, % (test concentration not listed). hit rate 0.33% among 330,000. AID 588478. purified proteasome/UCH37, Ub-AMC cleavage fluorescence;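 active = mean inhibition over replicate wells above about 20%, limit read from the data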;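 also: 0% = compound-free wells with enzyme and 100% = wells lacking proteasome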
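Material: Human UCH37 enzyme supplied as purified proteasome complex | Schedule: 30 min compound-proteasome preincubation then 25 min substrate reaction, room temperature | Detection: AMC fluorescence from Ub-AMC cleavage, excitation 355 nm, emission 460 nm | Benchmarks: Wells without proteasome as full block, compound-free enzyme plus substrate as uninhibited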
SENP1 FRET inh: inhibitors of human SENP1 SUMO protease catalytic domain; inhibition, % at 10 µM; hit rate 0.21% among 360,000; recombinant SENP1 catalytic domain, CyPet-SUMO1-YPet FRET cleavage;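 active = inhibition at least 30% at 10 µM, raw YFP signal under a set limit, fluorescence ratio 0.5 to 1.5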;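 also: 0% = enzyme with DMSO and 100% = no enzyme wells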
Target sequence (Q9P0U3 419-644 limits assumed): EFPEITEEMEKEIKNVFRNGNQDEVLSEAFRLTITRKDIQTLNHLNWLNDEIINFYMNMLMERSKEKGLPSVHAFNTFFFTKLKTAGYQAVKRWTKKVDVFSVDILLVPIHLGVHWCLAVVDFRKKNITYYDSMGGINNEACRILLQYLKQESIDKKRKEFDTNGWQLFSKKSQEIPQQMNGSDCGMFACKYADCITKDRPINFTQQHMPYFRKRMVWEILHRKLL
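System: Recombinant human SENP1 catalytic domain, His6-tagged | Incubation: Enzyme reaction for 50 min at room temperature, dark | Medium: Tris pH 8 with BME, BSA, NP40 and catalase | Also added: 25 nM SUMO1 FRET substrate | Compound: 10 µM single point, 0.5% DMSO | Measured by: FRET fluorescence in CFP and YFP emission channels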
* hit, by the source's call; . = not tested or not shown.

SMILES | SENP8 block-1 | SENP7 inh | SENP6 inh | SENP8 block-2 | UCH37 DUB inh | SENP1 FRET inh
CCOc1cc(C(=O)NN=Cc2ccoc2)cc(OCC)c1OCC | . | . | . | . | 3.1 | .
Cn1cccc1C=NNC(=O)C12CC3CC(CC(C3)C1)C2 | . | . | . | . | 3.6 | .
Cn1c(=O)c2c(nc(NN=Cc3ccc(OC(=O)c4ccco4)cc3)n2Cc2ccccc2)n(C)c1=O | . | . | . | . | -72.1 | .
CN(C)c1ccc(C=Nn2cnn(Cc3ccccc3Cl)c2=S)cc1 | . | . | . | . | -9.7 | .
C/C(=N/Nc1ccc(C(=O)c2c(C)cc3ccccn23)cc1[N+](=O)[O-])c1ccc(O)cc1 | 50.2* | . | . | . | 6.2 | 8.6
Cc1ccc(S(=O)(=O)N2CCOC2CNC(=O)C(=O)NCCc2c[nH]c3ccccc23)cc1 (centres undefined) | 7.3 | 5.8 | 10.7 | -4.3 | 29.0* | -1.8
Nc1cc2sc(-c3ccc(C(=O)O)cc3)nc2cc1Cl | -308.0 | 100.4* | 97.2* | 97.7* | . | -26.3
CCOC(=O)/C(N=Nc1ccc(F)cc1)=C(/O)c1ccc([N+](=O)[O-])cc1 | 42.6* | 9.0 | -1.0 | 5.0 | 5.0 | -1.9
COC(=O)c1cn(CCOc2ccccc2OC)c2ccccc12 | 22.0 | 2.5 | -10.6 | 2.0 | 21.6* | -2.5
CCCCNC(=O)C1CCCN(S(=O)(=O)CC)C1 (centres undefined) | 7.5 | -0.2 | 3.7 | 2.4 | 0.5 | 2.0
CCN(CC)c1ccc(C=NNC(N)=O)cc1 | . | . | . | . | -147.8 | .
CS(=O)(=O)c1ccc(C(=O)Nc2cccc(-c3nc4ccccc4[nH]3)c2)cc1 | 1.6 | -0.4 | 15.6 | 15.9 | 12.9 | 0.8
Cc1cc(/C=C2\C(=O)NN(c3ccccc3)C2=O)c(C)n1-c1ccccc1O | 53.2* | 33.7 | 7.9 | 19.4 | 9.7 | 3.1
CCOc1ccc(C=NNC(=O)C(C)Sc2ccccn2)cc1OCC (centres undefined) | . | . | . | . | 5.1 | .
Cc1cc2ccccn2c1C(=O)c1ccc(N/N=C/c2ccc(C(=O)O)cc2)c([N+](=O)[O-])c1 | 66.5* | . | . | . | . | 1.0
COc1ccc(/C(O)=C2/C(=O)C(=O)N(CCCN(C)C)C2c2ccc(Cl)cc2)cc1OC (centres undefined) | -12.6 | 3.2 | 11.0 | 2.6 | 23.9* | -2.9
CCC(=NNC(=O)c1ccc(N2CCCC2=O)cc1)c1ccccc1 | . | . | . | . | -0.8 | .
CN(C)c1ccc(/C=C(/NC(=O)c2ccccc2)C(=O)NN=Cc2ccc([N+](=O)[O-])c(O)c2)cc1 | . | . | . | . | 20.2* | .
O=C(c1ccco1)N1CCN(CCCCN2C(=O)c3ccccc3C2=O)CC1 | 8.9 | 15.4 | -0.2 | -3.2 | 3.8 | 0.9
CN1CCN(N=Cc2ccc(-c3ccc([N+](=O)[O-])cc3)o2)CC1 | . | . | . | . | 12.2 | .
Oc1c(CN2CCCCC2)cc(Br)c2cccnc12 | 53.1* | 12.7 | 19.2 | 15.1 | 7.8 | -9.5
Cc1cc(N=Nc2ccc(Cl)cc2)cc(CN2CCCC2)c1O | 42.8* | -11.3 | -5.5 | -7.3 | 4.7 | 6.0
Cc1cccc(OCC(=O)NN=C2SCC(=O)N2Cc2ccco2)c1 | . | . | . | . | 0.1 | .
C=CCOc1ccc(/C=C2\C(=N)N3N=C(S(=O)(=O)CC)SC3=NC2=O)cc1OC | -20.2 | -11.4 | -8.9 | -6.1 | 21.4* | -54.0
Cc1cccc2sc(NNC(=O)c3cc(=O)c4ccccc4o3)nc12 | 11.9 | 88.7* | 98.3* | 96.0* | . | 15.5
SMILES | SENP8 block-1 | SENP7 inh | SENP6 inh | SENP8 block-2 | UCH37 DUB inh | SENP1 FRET inh
O=C(NN=Cc1ccco1)c1ccc(NC(=O)c2ccccc2Cl)cc1 | . | . | . | . | 1.4 | .
COc1cccc(NC(=O)/C=C/c2ccc([N+](=O)[O-])cc2)c1 | 11.3 | 38.2 | 74.7* | 50.6* | 4.3 | -6.5
CC(C)(C)c1cc[n+](-c2[nH]c(=O)sc2C=N/N=C(\[O-])c2cccnc2)cc1 | . | . | . | . | 21.3* | .
CN(C)c1ccc(C=NNC(=O)c2ccco2)cc1 | . | . | . | . | 10.9 | .
C/C(=N\Nc1ccc(C(=O)c2c(C)cc3ccccn23)cc1[N+](=O)[O-])c1ccc(O)cc1 | 62.4* | -1.2 | -1.2 | -4.3 | . | 7.3
Cc1nc2ccc(-c3nc4ccccc4[nH]3)cc2[nH]1 | -187.7 | 49.0 | 56.7* | 16.3 | . | 1.0
CC1=NN(c2ccccc2)C(=O)C1N=Nc1ccc(C)cc1 (centres undefined) | . | 2.5 | 3.9 | -1.5 | 3.8 | .
Fc1cccc(C=NNc2ccccn2)c1 | . | . | . | . | 3.7 | .
COc1ccc(C(=O)NN=Cc2ccc(OC)c(COc3ccc(F)cc3F)c2)cc1 | . | . | . | . | -0.4 | .
CC1=NNC(=O)C1CCC(=O)NN=Cc1ccc(C)cc1 (centres undefined) | . | . | . | . | 3.9 | .
CC1CCCN(C2=C(NS(=O)(=O)c3ccc(Cl)cc3)C(=O)c3ccccc3C2=O)C1 (centres undefined) | 59.7* | 12.1 | 31.8 | 11.5 | 6.4 | -0.1
Fc1cc2ncn(Cc3ccccc3)c2cc1F | 24.4 | 0.8 | -2.3 | -1.4 | 24.9* | 1.7
COC(=O)c1ccccc1NC(=O)c1cc2ccccc2o1 | -17.8 | -4.6 | 10.4 | 2.5 | -8.3 | 0.1
NC(=O)CSc1nnc2sc3ccccc3n12 | 17.9 | 7.7 | 12.3 | 4.9 | 24.4* | -0.1
CNc1nc(Nc2ccc(Br)cc2)nc(N)c1[N+](=O)[O-] | 16.9 | 87.7* | 35.5 | 11.7 | . | 5.0
C/C(C=NN1C(=O)CSC1=S)=C\c1ccccc1 | . | . | . | . | 12.6 | .
O=C(O)c1cc(NN=Nc2cccc([N+](=O)[O-])c2)cc([N+](=O)[O-])c1 | 15.6 | 20.1 | 77.4* | 57.5* | 7.8 | 1.4
Cn1c(=O)c2ncn(CC(=O)NN=Cc3ccco3)c2n(C)c1=O | . | . | . | . | -0.1 | .
Cc1ccsc1/C=N/Nc1ccc(F)cc1F | -1.7 | 8.9 | 50.5* | 56.5* | . | -4.9
CC(=O)c1ccc(-c2ccc(C(=O)N3CCCc4ccccc43)o2)cc1 | -8.7 | 5.4 | -11.0 | -3.5 | -6.0 | 1.5
C#CCOc1ccc(/C=C2/C(=O)N(c3ccc(S(N)(=O)=O)cc3)N=C2C)cc1OC | 62.9* | . | . | . | . | 2.8
Cc1cccc(NC(=O)c2cccc(NC(=O)c3ccccc3)c2)n1 | 12.2 | 0.7 | 15.2 | 4.0 | 2.9 | 0.3
CCc1ccc(S(=O)(=O)/N=C2\C=C(Nc3cccc(C(=O)O)c3)C(=O)c3ccccc32)cc1 | 69.6* | 46.7 | 92.4* | 95.0* | . | 2.2
O=C(Nc1ccc2c(c1)OCO2)c1n[nH]c(=O)c2ccccc12 | 19.9 | 62.0* | 66.7* | 37.5 | 7.0 | -2.6
CCS(=O)(=O)C1=NN2C(=N)/C(=C\c3ccc(OC(=O)c4ccco4)c(OC)c3)C(=O)N=C2S1 | -29.7 | -0.8 | 3.6 | 53.2* | . | -59.6
Cn1c(=O)c(C(=O)Nc2ccccn2)c(O)c2ccccc21 | -188.4 | 75.1* | -4.8 | 35.6 | 0.5 | -0.1
